Measured values gathered from unrelated publications.
Compare with care: the assays were run in different laboratories.
Cell line: MCF7
Read-out: cell growth or viability

O=[N+]([O-])c1ccc(-c2nc3ccccc3n2Cc2ccccc2)cc1 — IC50 (MTT): 9.56 µM
CC/C(=C(/c1ccc(OCCNC)cc1)c1ccc(B2OC(C)(C)C(C)(C)O2)cc1)c1ccccc1 — IC50 (5 days): 0.708 µM
O=C1C[C@@H](c2ccc(O)cc2)Oc2cc(O)cc(O)c21 — IC50 (MTT; 48 h): 4.75 µM
Cc1ccc2nc(-c3ccc(Cl)c(Cl)c3)[nH]c2c1 — IC50 (MTT; 48 h): 50.8 µM
Oc1ccc(-c2ccc3ncnc(Nc4cccc(C(F)(F)F)c4)c3c2)cc1 — IC50 (MTT; 24 h): 6.19 µM
Clc1ccnc2c1ccc1c(Cl)ccnc12 — IC50 (MTT; 48 h): > 50 µM
COc1cc2ncnc(Nc3ccc(F)c(Cl)c3)c2cc1NC(=O)N/N=C/c1cccn1CCN(C)C — IC50 (MTT; 72 h): 3.21 µM
Cc1ccc2nc(-c3cccnc3)[nH]c2c1 — IC50 (MTT; 48 h): 51.1 µM
COc1cc2ncnc(Nc3ccc(F)c(Cl)c3)c2cc1NC(=O)N/N=C/CN1CCN(C)CC1 — IC50 (MTT; 72 h): 8.76 µM
COc1ccc(-c2nn(-c3ccc(S(C)(=O)=O)cc3)cc2/C=N/N=c2\[nH]c(-c3ccc(Br)cc3)cs2)cc1 — IC50 (MTT; 48 h): 3.18 µM
Oc1ncnc2cc(Nc3nc(-c4ccc(Cl)cc4)cs3)ccc12 — IC50 (MTT): 4.14 µM
Cc1ccc(O)c(/C=N/c2nc(Oc3ccccc3)nn2-c2ccc(C(=O)O)cc2)c1 — IC50 (MTT): 30.3 µM
O=S(=O)(NN=Cc1cn(CCN2CCOCC2)c2ccccc12)c1ccc(F)cc1 — IC50 (MTT; 48 h): 32.6 µM
O=c1[nH]cc(F)c(=O)[nH]1 — IC50 (WST-1; 48 h): 3.1 µM
CC(C)NCC(O)COc1ccccc1-c1ccccc1OCC(O)CNC(C)C (stereo not shown) — IC50 (MTT; 72 h): > 75 µM
C=C1C(=O)[C@]2(OC)C(=O)O[C@@]34C[C@H](C)C(C(=O)O)=C[C@@H]3CCC[C@@H](C)C[C@@H](C)[C@H]1O[C@H]24 — IC50 (ATP luminescence): 21 µM
CCN(CC)C/C=N/NC(=O)Nc1cc2c(Nc3ccc(F)c(Cl)c3)ncnc2cc1O[C@H]1CCOC1 — IC50 (MTT; 72 h): 2.34 µM
C=CCn1c(-c2ccc([N+](=O)[O-])cc2)nc2ccccc21 — IC50 (MTT): 34.1 µM
c1ccc2cc(-c3nnc(NC4CCCCC4)[nH]3)ccc2c1 — IC50 (48 h): 1.75 µM
CC(C)C(=O)Nc1ccc([N+](=O)[O-])c(C(F)(F)F)c1 — IC50 (CCK-8; 48 h): 39 µM
c1cncc(-c2nc3ccccc3[nH]2)c1 — IC50 (MTT; 48 h): > 100 µM
CC(C)C[C@H](NC(=O)[C@H](Cc1ccccc1)NC(=O)c1cnccn1)B(O)O — IC50 (ATP luminescence): 0.0088 µM
COc1cc2ncnc(Nc3ccc(F)c(Cl)c3)c2cc1NC(=O)N/N=C/c1cccn1CCN1CCCCC1 — IC50 (MTT; 72 h): 2.18 µM
c1ccc2[nH]c(-c3ccc4c(c3)OCO4)nc2c1 — IC50 (MTT; 48 h): > 100 µM
O=C(NC(=S)N1CCCC1)c1ccc2ccccc2c1 — IC50 (48 h): 3.62 µM
